Measured values reported in ChEMBL document CHEMBL1926577, “Novel 1,3,4-heterodiazole analogues: synthesis and in-vitro antitumor activity” (2012).

What was measured:
Type in all cases: functional
[1] = test system: BT-549; experiment: Growth inhibition of human BT549 cells at 10 uM after 48 hrs by coulter counter method; conditions: BT-549, 48 h, read-out: GI
How it was run: (§1)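 NCI 60-cell-line panel, single dose. Compound dissolved first in DMSO, then diluted in phosphate-buffered saline so that every final dilution held under 1% DMSO. Duplicate wells received cells at 6 × 10⁴ cells/ml. Controls held PBS/DMSO at the same dilution. Plates were incubated 48 h at 37 °C under 5% CO₂. Cells were then diluted 10-fold in saline and counted on a Coulter counter, with counts corrected for the dilution. Results are given as percent growth inhibition.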

[2] = test system: CAKI-1; experiment: Growth inhibition of human Caki1 cells at 10 uM after 48 hrs by coulter counter method; conditions: CAKI-1, 48 h, read-out: GI; how it was run: as §1
[3] = test system: SR; experiment: Growth inhibition of human SR cells at 10 uM after 48 hrs by coulter counter method; conditions: read-out: GI; how it was run: as §1
[4] = test system: IGROV-1; experiment: Growth inhibition of human IGROV1 cells at 10 uM after 48 hrs by coulter counter method; conditions: IGROV-1, 48 h, read-out: GI; how it was run: as §1
[5] = test system: NCI-H522; experiment: Growth inhibition of human NCI-H522 cells at 10 uM after 48 hrs by coulter counter method; conditions: NCI-H522, 48 h, read-out: GI; how it was run: as §1
[6] = test system: K562; experiment: Growth inhibition of human K562 cells at 10 uM after 48 hrs by coulter counter method; conditions: K562, 48 h, read-out: GI; how it was run: as §1
[7] = test system: SK-MEL-5; experiment: Growth inhibition of human SK-MEL-5 cells at 10 uM after 48 hrs by coulter counter method; conditions: SK-MEL-5, 48 h, read-out: GI; how it was run: as §1
[8] = test system: A549; experiment: Growth inhibition of human A549 cells at 10 uM after 48 hrs by coulter counter method; conditions: A549, 48 h, read-out: GI; how it was run: as §1
[9] = test system: SF-268; experiment: Growth inhibition of human SF268 cells at 10 uM after 48 hrs by coulter counter method; conditions: SF-268, 48 h, read-out: GI; how it was run: as §1
[10] = test system: Malme-3M; experiment: Growth inhibition of human MALME-3M cells at 10 uM after 48 hrs by coulter counter method; conditions: read-out: GI; how it was run: as §1
[11] = test system: UO-31; experiment: Growth inhibition of human UO31 cells at 10 uM after 48 hrs by coulter counter method; conditions: UO-31, 48 h, read-out: GI; how it was run: as §1
[12] = test system: CCRF-CEM; experiment: Growth inhibition of human CCRF-CEM cells at 10 uM after 48 hrs by coulter counter method; conditions: read-out: GI; how it was run: as §1
[13] = test system: NCI-H226; experiment: Growth inhibition of human NCI-H226 cells at 10 uM after 48 hrs by coulter counter method; conditions: NCI-H226, 48 h, read-out: GI; how it was run: as §1
[14] = test system: SNB-19; experiment: Growth inhibition of human SNB19 cells at 10 uM after 48 hrs by coulter counter method; conditions: SNB-19, 48 h, read-out: GI; how it was run: as §1
[15] = test system: PC-3; experiment: Growth inhibition of human PC3 cells at 10 uM after 48 hrs by coulter counter method; conditions: PC-3, 48 h, read-out: GI; how it was run: as §1
[16] = test system: LOX IMVI; experiment: Growth inhibition of human LOXIMVI cells at 10 uM after 48 hrs by coulter counter method; conditions: read-out: GI; how it was run: as §1
[17] = test system: MDA-MB-468; experiment: Growth inhibition of human MDA-MB-468 cells at 10 uM after 48 hrs by coulter counter method; conditions: MDA-MB-468, 48 h, read-out: GI; how it was run: as §1
[18] = test system: A498; experiment: Growth inhibition of human A498 cells at 10 uM after 48 hrs by coulter counter method; conditions: A498, 48 h, read-out: GI; how it was run: as §1
[19] = test system: ACHN; experiment: Growth inhibition of human ACHN cells at 10 uM after 48 hrs by coulter counter method; conditions: read-out: GI; how it was run: as §1
[20] = test system: M14; experiment: Growth inhibition of human M14 cells at 10 uM after 48 hrs by coulter counter method; conditions: M14, 48 h, read-out: GI; how it was run: as §1
[21] = test system: HCT-116; experiment: Growth inhibition of human HCT116 cells at 10 uM after 48 hrs by coulter counter method; conditions: HCT-116, 48 h, read-out: GI; how it was run: as §1
[22] = test system: KM12; experiment: Growth inhibition of human KM12 cells at 10 uM after 48 hrs by coulter counter method; conditions: KM12, 48 h, read-out: GI; how it was run: as §1
[23] = test system: EKVX; experiment: Growth inhibition of human EKVX cells at 10 uM after 48 hrs by coulter counter method; conditions: read-out: GI; how it was run: as §1
[24] = test system: RPMI-8226; experiment: Growth inhibition of human RPMI8226 cells at 10 uM after 48 hrs by coulter counter method; conditions: RPMI-8226, 48 h, read-out: GI; how it was run: as §1
[25] = test system: OVCAR-8; experiment: Growth inhibition of human OVCAR8 cells at 10 uM after 48 hrs by coulter counter method; conditions: OVCAR-8, 48 h, read-out: GI; how it was run: as §1
[26] = test system: 786-0; experiment: Growth inhibition of human 786-0 cells at 10 uM after 48 hrs by coulter counter method; conditions: 786-0, 48 h, read-out: GI; how it was run: as §1
[27] = test system: MOLT-4; experiment: Growth inhibition of human MOLT4 cells at 10 uM after 48 hrs by coulter counter method; conditions: MOLT-4, 48 h, read-out: GI; how it was run: as §1
[28] = test system: SN12C; experiment: Growth inhibition of human SN12C cells at 10 uM after 48 hrs by coulter counter method; conditions: read-out: GI; how it was run: as §1
[29] = test system: MCF7; experiment: Growth inhibition of human MCF7 cells at 10 uM after 48 hrs by coulter counter method; conditions: MCF7, 48 h, read-out: GI; how it was run: as §1
[30] = test system: NCI-H322M; experiment: Growth inhibition of human NCI-H322M cells at 10 uM after 48 hrs by coulter counter method; conditions: read-out: GI; how it was run: as §1
[31] = test system: UACC-62; experiment: Growth inhibition of human UACC62 cells at 10 uM after 48 hrs by coulter counter method; conditions: UACC-62, 48 h, read-out: GI; how it was run: as §1
[32] = test system: MDA-MB-435; experiment: Growth inhibition of human MDA-MB-435 cells at 10 uM after 48 hrs by coulter counter method; conditions: MDA-MB-435, 48 h, read-out: GI; how it was run: as §1
[33] = test system: HL-60(TB); experiment: Growth inhibition of human HL-60(TB) cells at 10 uM after 48 hrs by coulter counter method; conditions: HL-60, 48 h, read-out: GI
How it was run: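 Single-dose screen on the NCI 60-line panel (leukemia subpanel). Compound is dissolved in DMSO and diluted in PBS, with final DMSO below 1%. Duplicate wells hold 6 × 10⁴ cells/ml at 37 °C, 5% CO₂, for 48 h. Cells are counted by Coulter counter after 10-fold saline dilution. Read-out is percent growth versus PBS/DMSO controls, expressed as % growth inhibition.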

[34] = test system: T47D; experiment: Growth inhibition of human T47D cells at 10 uM after 48 hrs by coulter counter method; conditions: read-out: GI; how it was run: as §1
[35] = test system: TK-10; experiment: Growth inhibition of human TK10 cells at 10 uM after 48 hrs by coulter counter method; conditions: TK-10, 48 h, read-out: GI; how it was run: as §1
[36] = test system: SNB-75; experiment: Growth inhibition of human SNB75 cells at 10 uM after 48 hrs by coulter counter method; conditions: SNB-75, 48 h, read-out: GI; how it was run: as §1
[37] = test system: SF-295; experiment: Growth inhibition of human SF295 cells at 10 uM after 48 hrs by coulter counter method; conditions: SF-295, 48 h, read-out: GI; how it was run: as §1
[38] = test system: HT-29; experiment: Growth inhibition of human HT-29 cells at 10 uM after 48 hrs by coulter counter method; conditions: HT-29, 48 h, read-out: GI; how it was run: as §1
[39] = test system: SK-MEL-2; experiment: Growth inhibition of human SK-MEL-2 cells at 10 uM after 48 hrs by coulter counter method; conditions: SK-MEL-2, 48 h, read-out: GI; how it was run: as §1
[40] = test system: HCT-15; experiment: Growth inhibition of human HCT15 cells at 10 uM after 48 hrs by coulter counter method; conditions: HCT-15, 48 h, read-out: GI; how it was run: as §1
[41] = test system: NCI-H23; experiment: Growth inhibition of human NCI-H23 cells at 10 uM after 48 hrs by coulter counter method; conditions: NCI-H23, 48 h, read-out: GI; how it was run: as §1
[42] = test system: SK-MEL-28; experiment: Growth inhibition of human SK-MEL-28 cells at 10 uM after 48 hrs by coulter counter method; conditions: SK-MEL-28, 48 h, read-out: GI; how it was run: as §1
[43] = test system: UACC-257; experiment: Growth inhibition of human UACC257 cells at 10 uM after 48 hrs by coulter counter method; conditions: UACC-257, 48 h, read-out: GI; how it was run: as §1
[44] = test system: NCI/ADR-RES; experiment: Growth inhibition of human NCI/ADR-RES cells at 10 uM after 48 hrs by coulter counter method; conditions: read-out: GI; how it was run: as §1
[45] = test system: U-251; experiment: Growth inhibition of human U251 cells at 10 uM after 48 hrs by coulter counter method; conditions: U-251, 48 h, read-out: GI; how it was run: as §1

Measured: inhibition of growth at 10 µM

O=C1CN2N=C(c3ccccc3)OC2=N1
14.7%: [37]
10.9%: [18]
21.2%: [2]
20.4%: [11]
< 10%: all other assays above

NC1=CC(N)=NC2OC(c3ccccc3)=NN12 (stereo not given)
15.6%: [33] | [37]
10.4%: [3] | [27]
27%: [11]
< 10%: all other assays above
